# Results taken from ChEMBL document CHEMBL4689842, “EUbOPEN Chemogenomics Library wave 1” (2021).
# Assays:
# Assay type in all cases: toxicity, cell-based
# [1] = tested on: Fibroblast; test: Multiplex assay against human fibroblast
# How it was run: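 Tubulin, mitochondrial-mass and membrane-permeability phenotypes are per cents of healthy-nucleus cells. Cells were gated by CellPathfinder machine learning into Hoechst high-intensity objects or normal cells, normal cells into healthy, pyknosed or fragmented nuclei, and pyknosed cells into mitotic or apoptotic. Before that, live cells stained at seeding with Hoechst33342, BioTracker Green Microtubule Cytoskeleton Dye, MitoTracker Red and Annexin V Alexa Fluor 680 were imaged on a CQ1 microscope at 37°C and 5% CO2 after compound addition.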
# [2] = tested on: HEK-293T; test: Incucyte cell viability with HEK293T; conditions: human, 10 µM, compound concentration 10 uM; further: filed as whole numbers so only -1 and 0 and 1 occur
# [3] = tested on: U2OS; test: Incucyte cell viability with U2OS; conditions: human, 10 µM, compound concentration 10 uM; further: filed as whole numbers so only -1 and 0 and 1 occur
# [4] = 12 h, 1 µM, compound concentration 1 uM, replicate 1
# [5] = 12 h, 1 µM, compound concentration 1 uM, replicate 2
# [6] = 12 h, 10 µM, compound concentration 10 uM, replicate 1
# [7] = 12 h, 10 µM, compound concentration 10 uM, replicate 2
# [8] = 24 h, 1 µM, compound concentration 1 uM, replicate 1
# [9] = 24 h, 1 µM, compound concentration 1 uM, replicate 2
# [10] = 24 h, 10 µM, compound concentration 10 uM, replicate 1
# [11] = 24 h, 10 µM, compound concentration 10 uM, replicate 2
# [12] = 48 h, 1 µM, compound concentration 1 uM, replicate 1
# [13] = 48 h, 1 µM, compound concentration 1 uM, replicate 2
# [14] = 48 h, 10 µM, compound concentration 10 uM, replicate 1
# [15] = 48 h, 10 µM, compound concentration 10 uM, replicate 2
# [16] = 0 h, replicate number 1, timepoint 0 hours
# [17] = 24 h, replicate number 1, timepoint 24 hours
structure (smiles),measurement,setting,value
Cc1ccc(S(=O)(=O)NC2c3ccccc3Oc3ccccc32)cc1,Population Apoptotic (%),[1]; [4],57%
same,Population Fragmented Nuclei (%),[1]; [4],25%
same,Population Healthy Nuclei (%),[1]; [4],46%
same,Population Hoechst High Intensity Objects (%),[1]; [4],11%
same,Population Membrane Permeable-Phenotype (%),[1]; [4],25%
same,Population Mitochondria Different-Phenotype (%),[1]; [4],6%
same,Population Mitotic Cells (%),[1]; [4],42%
same,Population Normal (%),[1]; [4],88%
same,Population Pyknosed Nuclei (%),[1]; [4],27%
same,Population Tubulin-Different-Phenotype (%),[1]; [4],27%
same,Total Cell Count,[1]; [4],105
same,Population Apoptotic (%),[1]; [5],0%
same,Population Fragmented Nuclei (%),[1]; [5],10%
same,Population Healthy Nuclei (%),[1]; [5],76%
same,Population Hoechst High Intensity Objects (%),[1]; [5],4%
same,Population Membrane Permeable-Phenotype (%),[1]; [5],0%
same,Population Mitochondria Different-Phenotype (%),[1]; [5],16%
same,Population Mitotic Cells (%),[1]; [5],100%
same,Population Normal (%),[1]; [5],95%
same,Population Pyknosed Nuclei (%),[1]; [5],12%
same,Population Tubulin-Different-Phenotype (%),[1]; [5],2%
same,Total Cell Count,[1]; [5],49
same,Population Apoptotic (%),[1]; [6],80%
same,Population Fragmented Nuclei (%),[1]; [6],41%
same,Population Healthy Nuclei (%),[1]; [6],41%
same,Population Hoechst High Intensity Objects (%),[1]; [6],17%
same,Population Membrane Permeable-Phenotype (%),[1]; [6],56%
same,Population Mitochondria Different-Phenotype (%),[1]; [6],54%
same,Population Mitotic Cells (%),[1]; [6],20%
same,Population Normal (%),[1]; [6],82%
same,Population Pyknosed Nuclei (%),[1]; [6],16%
same,Population Tubulin-Different-Phenotype (%),[1]; [6],17%
same,Total Cell Count,[1]; [6],218
same,Population Apoptotic (%),[1]; [7],95%
same,Population Fragmented Nuclei (%),[1]; [7],42%
same,Population Healthy Nuclei (%),[1]; [7],34%
same,Population Hoechst High Intensity Objects (%),[1]; [7],6%
same,Population Membrane Permeable-Phenotype (%),[1]; [7],44%
same,Population Mitochondria Different-Phenotype (%),[1]; [7],0%
same,Population Mitotic Cells (%),[1]; [7],4%
same,Population Normal (%),[1]; [7],93%
same,Population Pyknosed Nuclei (%),[1]; [7],23%
same,Population Tubulin-Different-Phenotype (%),[1]; [7],50%
same,Total Cell Count,[1]; [7],106
same,Population Apoptotic (%),[1]; [8],50%
same,Population Fragmented Nuclei (%),[1]; [8],26%
same,Population Healthy Nuclei (%),[1]; [8],51%
same,Population Hoechst High Intensity Objects (%),[1]; [8],19%
same,Population Membrane Permeable-Phenotype (%),[1]; [8],28%
same,Population Mitochondria Different-Phenotype (%),[1]; [8],10%
same,Population Mitotic Cells (%),[1]; [8],50%
same,Population Normal (%),[1]; [8],80%
same,Population Pyknosed Nuclei (%),[1]; [8],22%
same,Population Tubulin-Different-Phenotype (%),[1]; [8],53%
same,Total Cell Count,[1]; [8],119
same,Population Apoptotic (%),[1]; [9],25%
same,Population Fragmented Nuclei (%),[1]; [9],5%
same,Population Healthy Nuclei (%),[1]; [9],88%
same,Population Hoechst High Intensity Objects (%),[1]; [9],7%
same,Population Membrane Permeable-Phenotype (%),[1]; [9],7%
same,Population Mitochondria Different-Phenotype (%),[1]; [9],15%
same,Population Mitotic Cells (%),[1]; [9],75%
same,Population Normal (%),[1]; [9],92%
same,Population Pyknosed Nuclei (%),[1]; [9],6%
same,Population Tubulin-Different-Phenotype (%),[1]; [9],13%
same,Total Cell Count,[1]; [9],65
same,Population Apoptotic (%),[1]; [10],75%
same,Population Fragmented Nuclei (%),[1]; [10],35%
same,Population Healthy Nuclei (%),[1]; [10],53%
same,Population Hoechst High Intensity Objects (%),[1]; [10],16%
same,Population Membrane Permeable-Phenotype (%),[1]; [10],64%
same,Population Mitochondria Different-Phenotype (%),[1]; [10],43%
same,Population Mitotic Cells (%),[1]; [10],25%
same,Population Normal (%),[1]; [10],83%
same,Population Pyknosed Nuclei (%),[1]; [10],11%
same,Population Tubulin-Different-Phenotype (%),[1]; [10],28%
same,Total Cell Count,[1]; [10],170
same,Population Apoptotic (%),[1]; [11],100%
same,Population Fragmented Nuclei (%),[1]; [11],10%
same,Population Healthy Nuclei (%),[1]; [11],68%
same,Population Hoechst High Intensity Objects (%),[1]; [11],4%
same,Population Membrane Permeable-Phenotype (%),[1]; [11],20%
same,Population Mitochondria Different-Phenotype (%),[1]; [11],14%
same,Population Mitotic Cells (%),[1]; [11],0%
same,Population Normal (%),[1]; [11],95%
same,Population Pyknosed Nuclei (%),[1]; [11],21%
same,Population Tubulin-Different-Phenotype (%),[1]; [11],43%
same,Total Cell Count,[1]; [11],84
same,Population Apoptotic (%),[1]; [12],42%
same,Population Fragmented Nuclei (%),[1]; [12],33%
same,Population Healthy Nuclei (%),[1]; [12],50%
same,Population Hoechst High Intensity Objects (%),[1]; [12],19%
same,Population Membrane Permeable-Phenotype (%),[1]; [12],22%
same,Population Mitochondria Different-Phenotype (%),[1]; [12],4%
same,Population Mitotic Cells (%),[1]; [12],57%
same,Population Normal (%),[1]; [12],80%
same,Population Pyknosed Nuclei (%),[1]; [12],15%
same,Population Tubulin-Different-Phenotype (%),[1]; [12],37%
same,Total Cell Count,[1]; [12],111
same,Population Apoptotic (%),[1]; [13],75%
same,Population Fragmented Nuclei (%),[1]; [13],17%
same,Population Healthy Nuclei (%),[1]; [13],75%
same,Population Hoechst High Intensity Objects (%),[1]; [13],14%
same,Population Membrane Permeable-Phenotype (%),[1]; [13],15%
same,Population Mitochondria Different-Phenotype (%),[1]; [13],6%
same,Population Mitotic Cells (%),[1]; [13],25%
same,Population Normal (%),[1]; [13],85%
same,Population Pyknosed Nuclei (%),[1]; [13],6%
same,Population Tubulin-Different-Phenotype (%),[1]; [13],34%
same,Total Cell Count,[1]; [13],68
same,Population Apoptotic (%),[1]; [14],42%
same,Population Fragmented Nuclei (%),[1]; [14],27%
same,Population Healthy Nuclei (%),[1]; [14],66%
same,Population Hoechst High Intensity Objects (%),[1]; [14],7%
same,Population Membrane Permeable-Phenotype (%),[1]; [14],20%
same,Population Mitochondria Different-Phenotype (%),[1]; [14],2%
same,Population Mitotic Cells (%),[1]; [14],57%
same,Population Normal (%),[1]; [14],92%
same,Population Pyknosed Nuclei (%),[1]; [14],5%
same,Population Tubulin-Different-Phenotype (%),[1]; [14],26%
same,Total Cell Count,[1]; [14],133
same,Population Apoptotic (%),[1]; [15],80%
same,Population Fragmented Nuclei (%),[1]; [15],20%
same,Population Healthy Nuclei (%),[1]; [15],72%
same,Population Hoechst High Intensity Objects (%),[1]; [15],14%
same,Population Membrane Permeable-Phenotype (%),[1]; [15],25%
same,Population Mitochondria Different-Phenotype (%),[1]; [15],3%
same,Population Mitotic Cells (%),[1]; [15],20%
same,Population Normal (%),[1]; [15],85%
same,Population Pyknosed Nuclei (%),[1]; [15],6%
same,Population Tubulin-Different-Phenotype (%),[1]; [15],50%
same,Total Cell Count,[1]; [15],84
same,Growth Rate,[2]; [16],0
same,Growth Rate,"[2]; 12 h, replicate number 1, timepoint 12 hours",1
same,Growth Rate,"[2]; 18 h, replicate number 1, timepoint 18 hours",1
same,Growth Rate,[2]; [17],0
same,Growth Rate,[3]; [16],0
same,Growth Rate,"[3]; 18 h, replicate number 2, timepoint 18 hours",1
same,Growth Rate,[3]; [17],1
same,Growth Rate,"[3]; 24 h, replicate number 2, timepoint 24 hours",0
